# The list is not random: actives were taken first. Their share in the collection is about 3.7%.
# KCNK3 block = human KCNK3 channel inhibition, primary screen; O14649; CHO-KCNK3 thallium flux, FluxOR fluorescence; stronger effect = lower value; B-score at 10 µM; actives 0.84% (n = 340,000); AID 602410;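 active means B-score under library mean minus 4 SD, starting fluorescence ratio at most library mean plus 5 SD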;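 further: more negative B-score means stronger inhibition of thallium flux through KCNK3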
# KCNQ1 block = blocks the human KCNQ1 potassium channel | AID 2642 | actives 1.3% (n = 310,000) | CHO-K1 KCNQ1, FluxOR thallium flux fluorescence; stronger effect = higher value | B-score at 10 µM;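 active means compounds whose thallium flux B-score, printed positive for inhibition, exceeds three library SD while starting fluorescence stays within three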;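 further: channel opened by potassium depolarization with thallium stimulus after 20 min compound exposure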
# KCNQ1 act = human KCNQ1 channel potentiation or activation; P51787; CHO-K1 KCNQ1, thallium flux FluxOR fluorescence; stronger effect = higher value; B-score at 10 µM; actives 0.35% (n = 310,000);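 active means fluorescence ratio B-score, a plate-corrected score, at least three library SD, with initial intensity B-score within 5 SD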
#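 Material: CHO-K1 cells stably expressing KCNQ1. Medium: assay buffer for compound exposure, DMSO matched across wells. Reagent: K+/Tl+ depolarizing stimulus. Compound dosing: single-concentration screen. Times: 37 °C overnight plating, 90-min dark dye load, 20-min compound pretreatment. Technique: FluxOR Tl+ flux fluorescence.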
# KCNK9 block = blocks the human KCNK9 two-pore domain potassium channel | B-score at 10 µM | HEK293 KCNK9, FluxOR thallium flux fluorescence; stronger effect = lower value | Q9NPC2 | AID 488922 | actives 1.2% (n = 310,000);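 active means ratio B-score over 3 SD below the library mean, with starting fluorescence within 5 SD of its mean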;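 further: negative B-score means less thallium flux so channel inhibition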
# hERG rescue = compounds protecting human hERG from proarrhythmic drug block; Q12809; CHO-hERG, FluxOR thallium flux, dofetilide IC70 present; activation (rescue from dofetilide block), less the hit threshold, % at 10 µM; actives 0.51% (n = 310,000); AID 1511;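 active means activation above the mean of controls blocked by dofetilide plus 5 SD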;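 further: thallium influx through hERG after potassium depolarization seen as dye fluorescence rise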
# Kir21 block = blocks the mouse Kir2.1 inward-rectifier potassium channel. AID 1672. P35561. B-score at 10 µM. actives 0.85% (n = 310,000). HEK293-Kir2.1, FluxOR thallium flux fluorescence; stronger effect = lower value;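 active means fluorescence ratio B-score at or below minus 3 SD of library scores, with starting-brightness B-score within 2 SD, cut at about -4.2 in these data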;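 further: channel flux triggered by added potassium and thallium sulfate stimulus; B-score of peak minus minimum fluorescence over baseline after thallium stimulus; more negative B-score means stronger Kir2.1 block with less thallium influx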
# KCNQ1 inh valid = reconfirmed blocker of the human KCNQ1 potassium channel. actives 93% (n = 1,600). KCNQ1 cell line, FluxOR thallium flux fluorescence. inhibition, % at 10 µM. shares compounds with KCNQ1 block;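 active means primary screen active, with duplicate mean exceeding buffer control mean plus 3 SD of buffer wells, cut at about 28% in these data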;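 further: 0% = buffer control ratio and 100% = XE991 inhibitor control ratio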
# CHO KCNQ1 ctr = KCNQ1 inhibitor counter-screen hit in parental CHO cells. shares compounds with KCNQ1 block. parental CHO-K1, FluxOR thallium flux fluorescence ratio; stronger effect = lower value; zero means no signal rise above baseline. fluorescence ratio (Tl flux) at 10 µM. actives 21% (n = 1,600);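 active means mean of duplicate thallium-flux fluorescence ratios in parental host cells more than 5 SD below the buffer control mean, cut at about 0.38 in these data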;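 further: ratio is peak minus minimum fluorescence divided by baseline fluorescence; actives read low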
# KCNQ1 APC inh = confirmation of human KCNQ1 potassium channel inhibitors by electrophysiology | shares compounds with KCNQ1 block | KCNQ1-CHO cells, automated patch clamp current | calls only at 10 µM | actives 20% (n = 490);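 active means KCNQ1 current drop exceeding 3 SD of negative control wells, seen in both duplicate runs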;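 further: steady state current during a 2 s step from -80 to +40 mV; negative values mean current inhibition and positive values mean potentiation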
# KCNQ2 spec = selectivity of KCNQ1 inhibitors: inhibition of rat KCNQ2 channel | actives 71% (n = 1,600) | inhibition, % at 10 µM | KCNQ2 cells, FluxOR thallium flux fluorescence | shares compounds with KCNQ1 block;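 active means mean percent inhibition of the KCNQ2 thallium signal more than 5 SD above the buffer-only control wells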;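 further: KCNQ2 expressed in CHO cells; 0% = buffer control wells and 100% = XE-991 inhibitor control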
# KCNQ1-KCNE1 inh = human KCNQ1/KCNE1 inhibition in KCNQ1 specificity screen. shares compounds with KCNQ1 block. KCNQ1/KCNE1 cells, FluxOR thallium flux fluorescence. inhibition, % at 10 µM. actives 77% (n = 1,600). AID 652147;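 active means mean percent inhibition of duplicate wells above the buffer-only control mean plus 3 SD of those controls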;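 further: 0% = buffer only wells and 100% = XE-991 inhibitor control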
# KCNK9 block conf = human KCNK9 inhibitor confirmation; shares compounds with KCNK9 block; HEK293 KCNK9 cells, FluxOR thallium flux fluorescence; inhibition, % at 10 µM; actives 43% (n = 4,900); AID 492992;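 active means thallium signal inhibited by more than 5 SD of the compound-free buffer control wells, on both duplicate plates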;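 further: 0% = assay buffer control wells without compound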
# Kir21 sel = mouse Kir2.1 off-target activity of KCNK9 modulators; shares compounds with KCNK9 block; Kir2.1 cells, FluxOR thallium flux fluorescence; inhibition, % at 10 µM; actives 4% (n = 4,900);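 active means thallium signal drop more than 5 SD beyond the mean of the no-compound control wells, seen in both duplicate plates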;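 further: signal is fluorescence rise after thallium addition divided by baseline fluorescence; plate controls were assay buffer only for no effect and full block by chlorpromazine control for full effect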
# KCNK9 uninduced = second check of KCNK9 modulator effects in non-induced HEK293 cells. AID 492997. actives 40% (n = 4,900). inhibition, % at 10 µM. shares compounds with KCNK9 block. FluxOR thallium flux;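 active means thallium signal drop beyond 5 SD of the untreated control mean, on both duplicate plates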;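 further: plate controls were buffer only IC0 wells for no effect and SID17386958 at its maximal inhibitory level for full effect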
# Active calls of the source: *; i = inactive; · = no result given; + = active, no number.
SMILES,KCNK3 block,KCNQ1 block,KCNQ1 act,KCNK9 block,hERG rescue,Kir21 block,KCNQ1 inh valid,CHO KCNQ1 ctr,KCNQ2 spec,KCNQ1-KCNE1 inh,KCNK9 block conf,Kir21 sel,KCNK9 uninduced,others
O=C1c2[nH]nc(-c3ccccc3O)c2C(c2ccccc2F)N1Cc1ccco1 (centres undefined),-9.1*,9*,i,-15*,-16,-1.2,126*,0.41,78%*,116%*,73%*,i,33%*,
Cc1cccc(N2CCN(C(=O)COc3ccc4c(c3)CCC4)CC2)c1C,i,6*,i,i,-10,-1.3,102*,0.46,100%*,109%*,i,i,i,KCNQ1 APC inh=i
COc1ccc(-c2cc3nc(-c4ccccc4)cc(N4CCCC(O)C4)n3n2)cc1 (centres undefined),i,9*,i,i,-22,-1,104*,0.44,112%*,184%*,i,i,i,KCNQ1 APC inh=i
COc1ccc(-c2[nH]c(-c3cc(OC)c4c(c3)OCO4)nc2-c2ccccc2)cc1,i,9*,i,-9*,-28,0.46,152*,0.34*,131%*,186%*,38%*,i,32%*,
CCOC(=O)c1c(-c2ccccc2)csc1NC(=S)N(CC)CC,i,7*,i,-8.2*,-11,0.05,126*,0.49,106%*,145%*,46%*,i,28%*,KCNQ1 APC inh=i
CCOc1ccccc1NC(=O)CSc1nc2ccccc2nc1N1CCOCC1,i,i,i,i,-12,0.39,·,·,·,·,·,·,·,
Clc1ccc(Oc2nc(N3CCOCC3)nc(N3CCOCC3)n2)c(C2CCCCC2)c1,i,6*,i,i,-12,-2.4,98*,0.37*,105%*,91%*,i,i,i,
COc1cc(OC)c2c(O)c3c(c(-c4c5c(c(O)c6c(OC)cc(OC)cc46)CO[C@@H](C)[C@H]5O)c2c1)[C@H](O)[C@H](C)OC3,i,i,i,i,-6,-1.4,·,·,·,·,i,i,i,
COC(=O)CSc1nnc(-c2cccnc2)n1-c1cc(OC)cc(OC)c1,i,i,i,i,-10,-0.13,·,·,·,·,·,·,·,
COc1ccc(CCCc2nnc(SCC(=O)Nc3cccc(C)c3)o2)cc1,i,i,i,i,-4,-0.16,·,·,·,·,i,i,i,
CN(CC1CCN(CCc2cccc(C(F)(F)F)c2)CC1)C(=O)c1ccccc1,i,i,i,i,-12,0.38,·,·,·,·,·,·,·,
CCOc1ccccc1N/C=C/C(=O)C(C)(C)C,i,i,i,i,-8,1.2,·,·,·,·,i,i,i,
COc1cc(C)c(NC(=O)C(=S)NCCc2ccccc2)cc1C,i,i,i,i,-12,1.2,·,·,·,·,i,i,i,
O=C(Nc1ccc(Cl)c(Cl)c1)N1CCSC1c1ccco1 (centres undefined),i,10*,i,-11*,-10,-0.39,111*,0.37*,i,118%*,53%*,i,i,
CCOC(=O)CCNCc1ccc(OC)c(OC)c1,i,i,i,i,-9,-0.12,·,·,·,·,·,·,·,
COC(=O)C(Cc1c[nH]c2ccccc12)NC(=O)C(=O)c1c[nH]c2ccccc12 (centres undefined),i,7*,i,-12*,-18,0.5,68*,0.48,84%*,108%*,i,i,i,
Cc1cc(C)n(Cc2ccc(Cl)cc2Cl)c(=O)c1S(=O)(=O)c1ccccc1,i,8*,i,-12*,-15,0.02,81*,0.46,81%*,102%*,56%*,i,42%*,
CC(C)CC(C(=O)Nc1oc(-c2ccco2)c(-c2ccco2)c1C#N)N1C(=O)c2ccccc2C1=O (centres undefined),-11*,9*,i,-11*,3,2.1,112*,0.42,88%*,65%*,72%*,i,26%*,KCNQ1 APC inh=i
COc1ccccc1CNC(=O)CCCN1C(=O)COc2ccc(C)cc21,i,i,i,i,-8,-0.55,·,·,·,·,i,i,i,
COc1cccc(CN(C)Cc2nc(Cc3ccccc3Cl)no2)c1,i,i,i,i,-6,-0.7,·,·,·,·,i,i,i,
COc1ccc(N=C2SC(CC(=O)Nc3ccccc3OC)C(=O)N2Cc2ccco2)cc1 (centres undefined),i,i,i,i,-10,2,·,·,·,·,i,i,i,
O=C(NCc1ccccc1)c1cccc(COc2ccc3c(c2)CCC3)c1,i,7*,i,i,-8,1.1,98*,0.39,112%*,139%*,i,i,i,KCNQ1 APC inh=+
CCN(CC)S(=O)(=O)c1cccc(NC(=O)Nc2cccc(C(F)(F)F)c2)c1,i,11*,i,i,-21,0.24,158*,0.3*,121%*,127%*,i,i,i,
O=C(Nc1ccc([N+](=O)[O-])cn1)C1CC1,i,i,i,i,-5,0.89,·,·,·,·,·,·,·,
